Consider 17 compounds from ChEMBL document CHEMBL3098107, “Synthesis of novel 2-cyano substituted glycyrrhetinic acid derivatives as inhibitors of cancer cells growth and NO production in LPS-activated J-774 cells” (Bioorg Med Chem, 2014).

A value given as a limit tells only on which side of the number the result lay.

A short description of data set [1]: Cytotoxicity against human KB-3-1 cells assessed as cell survival after 24 hrs by MTT assay. The class given is functional, cell-based. The following applies: KB 3-1, 24 h. The gist of the method: (§1)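 Cells in log phase, in DMEM with 10% heat-inactivated FBS, seeded in triplicate. After 24 h adherence, they were exposed to graded doses for 24 h, then to MTT for 3 h. Formazan was dissolved in DMSO and read at 570 nm. IC50 is the concentration giving 50% survival. Three independent experiments, mean ± SEM.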
(Formazan colour is commonly taken as a measure of viable cells.)

The test system of data set [2] is J774. Nature of the data set: Antiinflammatory activity in mouse J774 cells assessed as inhibition of LPS-induced NO production after 24 hrs by Griess method. In kind it is functional, cell-based. The following applies: J774, 24 h.
For data set [3], the system named is J774. Nature of the data set: Cytotoxicity against mouse J774 cells assessed as cell survival after 24 hrs by MTT assay. The class given is cell-based. The following applies: J774, 24 h. The gist of the method: as §1
For data set [4], the system named is J774. The experiment in a line: Selectivity index, ratio of IC50 for mouse J774 cells to IC50 for human KB-3-1 cells. In kind it is functional. The essentials:
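SI is the IC50 from the J-774 MTT assay divided by the IC50 from the KB-3-1 MTT assay, with both IC50 values from the 24 h assays.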

Data set [5] is described as follows: Solubility of the compound in DMSO. In kind it is physicochemical.

Regarding `COC(=O)[C@@]1(C)CC[C@]2(C)CC[C@]3(C)C(=CC(=O)[C@@H]4[C@@]5(C)CC[C@H](O)C(C)(C)[C@@H]5CC[C@]43C)[C@@H]2C1`, the IC50 (in data set [1]; with J774 [2]; with J774 [3]) was greater than 100 µM each time.

In the case of `COC(=O)[C@@]1(C)CC[C@]2(C)CC[C@]3(C)[C@H](C(=O)C=C4[C@@]5(C)C=C(C#N)C(=O)C(C)(C)[C@@H]5CC[C@]43C)[C@@H]2C1`, the IC50 (as a rule, the concentration that gives 50% inhibition) in data set [1] came to 0.3 µM; in the data set with J774 [2], 0.11 µM; with J774 [3] it was 3.32 µM. The “Ratio IC50” value in the data set with J774 [4] is given as 11.

In the case of `COC(=O)[C@@]1(C)CC[C@]2(C)CC[C@]3(C)C(=CC[C@@H]4[C@@]5(C)C/C(=C\O)C(=O)C(C)(C)[C@@H]5CC[C@]43C)[C@@H]2C1`, the figures for the IC50 (in data set [1]; in the data set on J774 [2]; with J774 [3]) were 40 µM, 10.5 µM and greater than 100 µM, respectively. The “Ratio IC50” value with J774 [4] is recorded as greater than 2.5.

In the case of `COC(=O)[C@@]1(C)CC[C@]2(C)CC[C@]3(C)C(=CC[C@@H]4[C@@]5(C)Cc6cnoc6C(C)(C)[C@@H]5CC[C@]43C)[C@@H]2C1`, the IC50 in data set [1] is greater than 100 µM; in the data set with J774 [2], 12.4 µM; in the data set with J774 [3], greater than 100 µM.

In the case of `COC(=O)[C@@]1(C)CC[C@]2(C)CC[C@]3(C)C(=CC[C@@H]4[C@@]5(C)CC(C#N)=C(O)C(C)(C)[C@@H]5CC[C@]43C)[C@@H]2C1`, the IC50 in data set [1] was 80 µM; in the data set on J774 [2], 8 µM; in the data set with J774 [3], greater than 100 µM. Further, in the data set with J774 [4], the “Ratio IC50” value is given as greater than 1.3.

On to `COC(=O)[C@@]1(C)CC[C@]2(C)CC[C@]3(C)[C@H](C(=O)C[C@@H]4[C@@]5(C)CC[C@H](O)C(C)(C)[C@@H]5CC[C@]43C)[C@@H]2C1`, for which the IC50 came to 6.8 µM in data set [1], 59.4 µM with J774 [2] and 56.1 µM in the data set with J774 [3]. The “Ratio IC50” value with J774 [4] is 8.3.

As for `COC(=O)[C@@]1(C)CC[C@]2(C)CC[C@]3(C)[C@H](C(=O)C[C@@H]4[C@@]5(C)CCC(=O)C(C)(C)[C@@H]5CC[C@]43C)[C@@H]2C1`, the IC50 was 25.2 µM in data set [1], 23.4 µM in the data set with J774 [2] and greater than 100 µM with J774 [3]. In addition, in the data set with J774 [4], the “Ratio IC50” value is recorded as greater than 3.9.

Take `COC(=O)[C@@]1(C)CC[C@]2(C)CC[C@]3(C)C(=CC[C@@H]4[C@@]5(C)C=C(C#N)C(=O)C(C)(C)[C@@H]5CC[C@]43C)[C@@H]2C1`: in data set [5], the solubility entry is “Insoluble”.

Regarding `COC(=O)[C@@]1(C)CC[C@]2(C)CC[C@]3(C)C(=CC[C@@H]4[C@@]5(C)CC[C@H](O)C(C)(C)[C@@H]5CC[C@]43C)[C@@H]2C1`, in data set [5], the solubility entry is “Insoluble”.

Regarding `COC(=O)[C@@]1(C)CC[C@]2(C)CC[C@]3(C)C(=CC[C@@H]4[C@@]5(C)CCC(=O)C(C)(C)[C@@H]5CC[C@]43C)[C@@H]2C1`, the solubility entry in data set [5] was “Insoluble”.

`COC(=O)[C@]1(C)C=C2C3=CC(=O)[C@@H]4[C@@]5(C)C=C(C#N)C(=O)C(C)(C)[C@@H]5CC[C@@]4(C)[C@]3(C)CC[C@@]2(C)CC1`: the IC50 in data set [1] was found to be 4 µM; with J774 [2], 5.6 µM; in the data set with J774 [3], 7 µM. For the same compound, the “Ratio IC50” value in the data set on J774 [4] is given as 1.8.

As to `COC(=O)[C@@]1(C)CC[C@]2(C)CC[C@]3(C)[C@H](C(=O)C[C@@H]4[C@@]5(C)C=C(C#N)C(=O)C(C)(C)[C@@H]5CC[C@]43C)[C@@H]2C1`, the IC50 in data set [1] was 5.5 µM; in the data set on J774 [2], 2.8 µM; in the data set on J774 [3], greater than 100 µM. Further, in the data set on J774 [4], the “Ratio IC50” value is given as greater than 18.2.

Consider `COC(=O)[C@]1(C)C=C2C3=CC(=O)[C@@H]4[C@@]5(C)CC[C@H](O)C(C)(C)[C@@H]5CC[C@@]4(C)[C@]3(C)CC[C@@]2(C)CC1`, for which the IC50 in the data set on J774 [2] and in the data set with J774 [3] was greater than 100 µM throughout.

With `COC(=O)[C@]1(C)C=C2C3=CC(=O)[C@@H]4[C@@]5(C)CCC(=O)C(C)(C)[C@@H]5CC[C@@]4(C)[C@]3(C)CC[C@@]2(C)CC1`, the IC50 in the data set on J774 [2] amounted to 16.3 µM; with J774 [3], 20.1 µM.

As to `COC(=O)[C@]1(C)C=C2C3=CC(=O)[C@@H]4[C@@]5(C)C/C(=C/O)C(=O)C(C)(C)[C@@H]5CC[C@@]4(C)[C@]3(C)CC[C@@]2(C)CC1`, the IC50 in the data set on J774 [2] was found to be 14.5 µM; with J774 [3], 13.4 µM.

Take `COC(=O)[C@@]1(C)CC[C@]2(C)CC[C@]3(C)C(=CC(=O)[C@@H]4[C@@]5(C)C=C(C#N)C(=O)C(C)(C)[C@@H]5CC[C@]43C)[C@@H]2C1`: the IC50 in data set [1] was 20 µM; with J774 [2], 2 µM; with J774 [3], greater than 100 µM. The “Ratio IC50” value with J774 [4] was greater than 5.

Take `COc1ccc2c(c1)c(CC(=O)O)c(C)n2C(=O)c1ccc(Cl)cc1` [INDOMETHACIN]: the IC50 with J774 [2] was 29.6 µM; in the data set on J774 [3] it was greater than 100 µM.
